Variants at the floor of the assay were thinned out.

The labels stand for the following.
B1: tRNA (parent)
chain: GUUCCGUUGGCGUAAUGGUAACGCGUCUCCCUCCUAAGGAGAAGACUGCGGGUUCGAGUCCCGUACGGAACG

This data set covers variants of B1. Briefly: yeast fitness relative to wild type (ratio to wild type); higher = fitter; tRNA-Arg(CCU), competitive growth, 37 C, YPD. The gist of the method: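 For this measurement, the tRNA-Arg(CCU) gene was varied by chemical synthesis at a 3% per-site mutation rate across 69 sites, and each variant was placed at the native genomic locus in Saccharomyces cerevisiae. The pooled strains went through a 24-hour competition in YPD at 37°C in six parallel replicates, with amplicons from start and end populations read by 100-nucleotide paired-end sequencing. Darwinian fitness relative to wild type followed from the change in each genotype's frequency. Genotypes needed ≥ 100 starting reads, and estimates < 0.5 were set to 0.5.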
Consider C24G C27U A37G, for which the yeast fitness turned out to be 0.536.
The figure for G23C C29G A43U G50A A70U is not above 0.5; for C24A G25C U47A it is not above 0.5.
As to G23C C24G C34G U64A G67A, the yeast fitness was not above 0.5.
For the variant C24A A43U G51C G52C, the yeast fitness is not above 0.5.
As for C24A C31G C62A, the yeast fitness worked out at 0.594.
On to G23C G39C A42U G52U U53A, for which the yeast fitness was not above 0.5.
In the case of C24A A43G A70C, the yeast fitness was not above 0.5.
With C24G C46U A70U, the yeast fitness stood at 0.642.
For C24G A37G C55U, the yeast fitness is not above 0.5.
For C24G A43C C46G U53G C61U, the yeast fitness is not above 0.5.
On to C24G A70C, for which the yeast fitness was 0.666.
The figure for C24A C33A C49U U54G G56A is not above 0.5; for C24G A36G U64C A65U it is not above 0.5.
With G23C C30G A37U C62U A65U, the yeast fitness is not above 0.5.
For C24A U54C, the yeast fitness turned out to be 0.634.
As to C24G C30G G52A C60A, the yeast fitness is not above 0.5.
With C24G A43G C49U C55G, the yeast fitness was found to be 0.643.
On to C24G C33G G51A U53A G56A G67C, for which the yeast fitness stood at 0.541.
As for C24G C30U C34A A45G G51A, the figure is not above 0.5; as for C24A G48C A70U, not above 0.5.
On to C24G A65U, for which the yeast fitness was found to be 0.742.
The figure for C24A A42G C61U C62G is 0.541; for G23C C24G U32G A42C G44A G51C C60U it is not above 0.5.
For C24G C30U U32A A45G C62U, the yeast fitness is not above 0.5.
In the case of C24G C34G U53A, the yeast fitness stood at 0.552.
Regarding G23U C60U A65G, the yeast fitness was not above 0.5.
Regarding C24G C34U U53C C55G C62A, the yeast fitness was not above 0.5.
As for G23C G41A, the yeast fitness stood at 0.716.
The figure for C24G A36G C61A is not above 0.5; for C24G G25A C30G it is not above 0.5; for C24G A37C A57U it is not above 0.5.
Take C24G A36C A42U A43G: the yeast fitness was not above 0.5.
As to C24A U26A C31A C62A, the yeast fitness was not above 0.5.
For C24A U32C G39C A70C, the yeast fitness was not above 0.5.
Take C24G C49U C55G: the yeast fitness was not above 0.5.
Regarding C24A A36U C55A, the yeast fitness is not above 0.5.
In the case of C24A U26G A43C C62G G63A C66G A69G, the yeast fitness came to 0.531.
As to C24A U26A C31A, the yeast fitness is 0.544.
For the variant G23C C33A G50C G58C A70G, the yeast fitness came out at 0.548.
The figure for C24A G51A C60U G67A is not above 0.5; for C24A A42G it is 0.548; for C24G A36C A57C A69U A70C it is not above 0.5.
In the case of C24G C61G, the yeast fitness is 0.537.
On to G23C G25A C61U, for which the yeast fitness turned out to be 0.536.
Consider C24G C29U G50A, for which the yeast fitness is not above 0.5.
The figure for G23C C29U A36C C49G A70U is 0.53.
Consider G23C C60A A70U, for which the yeast fitness came out at 0.536.
Turning to C24A C27G C29G G52C C62U, the yeast fitness was found to be 0.567.
The figure for C24A C49U is 0.614; for C24G A36G A45G it is not above 0.5; for C24A A37U it is 0.579.
As to C24A A37G, the yeast fitness is 0.513.
As for G23C C27A A57U, the figure is not above 0.5; as for G23C G67A, 0.56; as for C24G C27G A37G, 0.575.
On to G23C C29G G63C C66G, for which the yeast fitness was not above 0.5.
The figure for C24G C34G A69U is not above 0.5.
The figure for G23C G51A C61G A69U is not above 0.5; for C24G G25C A45G C60A it is 0.617; for C24G A36U A40G U64C it is not above 0.5.
Take C24A A36C: the yeast fitness came to 0.531.
As for C24A C33A C49U U54G, the yeast fitness amounted to 0.58.
Take G23C G56A A70U: the yeast fitness was not above 0.5.
As for C24G C30U C61G, the yeast fitness is not above 0.5.
The figure for G23C C31A C62U A70G is not above 0.5; for G23C U28C C46G C62G it is not above 0.5; for C24G C66U A69C it is not above 0.5.
In the case of C24A U59C, the yeast fitness is 0.553.
For the variant C24A G44A U54C G56C, the yeast fitness is not above 0.5.
C24G A36C A40G A45U: the yeast fitness was not above 0.5.
With C24G G25C C30G U32C A70C, the yeast fitness worked out at 0.533.
Consider C24A G48C, for which the yeast fitness came out at 0.621.
On to G23C C29A C66U, for which the yeast fitness is not above 0.5.
Regarding C24G C49A, the yeast fitness was not above 0.5.
For the variant C24A A43U G50A G67A, the yeast fitness was not above 0.5.
As for C24G C29U U35C, the figure is not above 0.5.
Take C24G C31A: the yeast fitness was 0.526.
C24G C31U: the yeast fitness is 0.571.
With G23C C33A G50C G58C, the yeast fitness is not above 0.5.
For the variant C24G C29A A43U A57G G68C, the yeast fitness was not above 0.5.
As for G23C G41C G68A, the yeast fitness is not above 0.5.
C24G A37U U47A: the yeast fitness is not above 0.5.
Regarding C24G C30U C31A, the yeast fitness was not above 0.5.
On to C24A A42G U47C U59C, for which the yeast fitness was not above 0.5.
Regarding C24G A36G A45G A65U, the yeast fitness is not above 0.5.
With G23C C31A C49G C55A, the yeast fitness was 0.534.
Turning to C24G C33G A36C A37C A42C A65U, the yeast fitness is not above 0.5.
Consider G23C G56A, for which the yeast fitness turned out to be 0.566.
Turning to G23C G56C, the yeast fitness was not above 0.5.
On to C24G A42U C49U, for which the yeast fitness was not above 0.5.
G23C U26A C29G A36U: the yeast fitness turned out to be 0.68.
Turning to G23C G44C G68C, the yeast fitness is not above 0.5.
On to C24A A43U U59A C61U, for which the yeast fitness is not above 0.5.
The figure for G23U G52A C55A U64A is not above 0.5.
As for C24G C46A, the figure is 0.937; as for C24G C46U, 0.654; as for C24A G56A, 0.711.
With G23C U32A C66U, the yeast fitness was not above 0.5.
For C24G C29A C30U G50A C62U, the yeast fitness is not above 0.5.
For the variant C24G C30U A43U, the yeast fitness was 0.549.
For C24A U28C, the yeast fitness amounted to 0.568.
C24A A45G G50A: the yeast fitness is not above 0.5.
The figure for C24A C61U G67A is not above 0.5; for C24G C30A U47C G63A it is not above 0.5.
As for C24G A37G G58A G67A, the yeast fitness was not above 0.5.
The figure for C24A G25C is 0.702.
As to C24G C30U C34A G51A, the yeast fitness worked out at 0.542.
Regarding C24G A42U, the yeast fitness was 0.559.
For C24G A45U G67A, the yeast fitness is not above 0.5.
For the variant C24G C31G G50A G68C, the yeast fitness is not above 0.5.
For G23C C49G, the yeast fitness was 0.563.
Take C24A U32A C55A G68C: the yeast fitness is not above 0.5.
For the variant C24G A37U C55U G67C, the yeast fitness is not above 0.5.
For the variant C24A C27U A40U G44C A57U G67C, the yeast fitness is not above 0.5.
The figure for C24A G67U is 0.669; for C24A G67C it is 0.74.
Consider C24A G67A, for which the yeast fitness was 0.709.
For the variant C24A A42G C49U U59G C62A A69G, the yeast fitness was not above 0.5.
In the case of C24G C33G A36C A37C A42C, the yeast fitness is 0.505.
With G23C C49G G51C G52A, the yeast fitness is not above 0.5.
On to C24G C31A U64A, for which the yeast fitness is not above 0.5.
As to C24G A45U, the yeast fitness worked out at 0.557.
Consider C24G A45G, for which the yeast fitness amounted to 0.637.
On to C24G A45C, for which the yeast fitness was 0.629.
Regarding C24A A45G C61G C62U, the yeast fitness stood at 0.543.
For G23C C30G G63A, the yeast fitness is not above 0.5.
For C24G C46U A69U, the yeast fitness came out at 0.595.
The figure for C24A A36C G41A U53C is not above 0.5; for C24A C34U C49A A65U it is not above 0.5.
For the variant G23C C34G C55G, the yeast fitness was not above 0.5.
The figure for C24A C27G U53C C55U is not above 0.5.
Regarding G23C C62G, the yeast fitness was found to be 0.692.
As for C24A A43U A45C, the figure is not above 0.5.
For the variant C24A C31G, the yeast fitness is 0.625.
For C24A C31A, the yeast fitness turned out to be 0.603.
Turning to C24A C31U, the yeast fitness was determined as 0.754.
With C24A G56C C61G, the yeast fitness is not above 0.5.
The figure for C24G C27U A40U U59C G68A is 0.582.
Turning to C24G A40G G50C, the yeast fitness amounted to 0.599.
Consider G23C G38C A40U G58C, for which the yeast fitness was not above 0.5.
C24G C29A G50C A57C: the yeast fitness is not above 0.5.
The figure for G23U A69C is 0.695; for C24A C31U C46U it is 0.785.
On to C24G C31G C61G, for which the yeast fitness was 0.507.
With C24G C49G A70U, the yeast fitness is not above 0.5.
On to G23C C49A U59C G67A A69G, for which the yeast fitness was not above 0.5.
Take C24G C31U C33G: the yeast fitness was not above 0.5.
On to C24A C33A A37U G50C C61U, for which the yeast fitness is not above 0.5.
Turning to C24G A37U A42G, the yeast fitness was not above 0.5.
The figure for C24G C27U C33U G50C is not above 0.5; for C24G C27U C33U G50A it is not above 0.5; for G23C G39A it is 0.669.
As for G23C C27U G56A G63C, the yeast fitness was 0.573.
As for G23C C27G C55G G56A G58A C66G A70U, the figure is not above 0.5; as for C24G A40C A45U, not above 0.5; as for C24A U32A G50C, not above 0.5.
For C24G G25C A40C A42U U47A C61G C66G, the yeast fitness is 0.509.
As for C24A U35G G52A U64A, the figure is 0.514.
Regarding C24A C33A C49U U54G A70C, the yeast fitness is not above 0.5.
Regarding G23C C31A C62A, the yeast fitness turned out to be 0.527.
Turning to C24G A36G U53A, the yeast fitness came out at 0.555.
In the case of C24A U26G A43C U64C, the yeast fitness is not above 0.5.
Take G23C G41C C66U: the yeast fitness was not above 0.5.
With C24G A36C A40C A42U, the yeast fitness was not above 0.5.
On to C24A C30U C55U, for which the yeast fitness is not above 0.5.
As for C24A U47G G68A, the figure is not above 0.5.

These data come from the RNAGym collection of RNA variant scans (doi:10.1126/science.aae0568).
